Our source for the IC50 and Activity values is ChEMBL document CHEMBL1152395, “Scuteflorins A and B, dihydropyranocoumarins from Scutellaria lateriflora” (J Nat Prod, 2009).

Each structure is given as a SMILES string. Active and inactive are the calls of the source. The rule behind the calls is not given here.

For data set [1], the system named is SW1353. In words: Antiinflammatory activity in PMA-stimulated human SW1353 cells assessed as inhibition of NF-kappaB activation. The data set is classed as functional, cell-based. Put shortly:
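SW1353 cells were stimulated with PMA, and inhibition of NF-κB-mediated transcription was scored as IC50. Parthenolide was the positive control. Specificity was checked against a Sp-1-dependent luciferase control plasmid.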

The test system of the next data set is SK-MEL. In words: Cytotoxicity against human SK-MEL cells upto 50 uM by neutral red assay. The class given is functional, cell-based. Put shortly:
(§1)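 Neutral red uptake assay. Purified compounds were tested up to 50 μM and the methanol extract up to 50 μg/mL. The panel was normal Vero monkey kidney fibroblasts and LLC-PK11 pig kidney epithelial cells, plus solid tumour lines HepG2, SK-MEL, KB, BT-549 and SK-OV-3.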

For data set [2], the system named is SW1353. The data set can be described thus: Cytotoxicity against human SW1353 cells by neutral red assay. The class given is cell-based.
The next data set relates to BT-549. In words: Cytotoxicity against human BT549 cells upto 50 uM by neutral red assay. The data set is classed as functional, cell-based. The method in brief:
as §1

Another data set concerns Vero. The data set can be described thus: Cytotoxicity against african green monkey Vero cells upto 50 uM by neutral red assay. The class given is cell-based. Particulars: chlorocebus sabaeus. Put shortly: as §1
The test system of the next data set is KB. The data set can be described thus: Cytotoxicity against human KB cells upto 50 uM by neutral red assay. The data set is classed as functional, cell-based. The method in brief:
as §1

A further data set concerns SK-OV-3. In words: Cytotoxicity against human SKOV3 cells upto 50 uM by neutral red assay. The class given is functional, cell-based. The method in brief: as §1
The target of data set [3] is Transcription factor Sp1 (Homo sapiens) (UniProt P08047). In words: Inhibition of SP1-dependent luciferase expression. Put shortly:
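Counter-screen in SW1353 cells for inhibition of luciferase expression from a control plasmid driven by Sp-1. It runs alongside the PMA-induced NF-κB transcription assay to exclude nonspecific or cytotoxic effects.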

Another data set relates to HepG2. The data set can be described thus: Cytotoxicity against human HepG2 cells upto 50 uM by neutral red assay. The class given is functional, cell-based. Put shortly: as §1
Data set [4] in a line: Cytotoxicity against pig LLC-PK11 cells upto 50 uM by neutral red assay. The class given is cell-based, Sus scrofa. Put shortly: as §1
Data set [5] relates to HL-60. The data set can be described thus: Antioxidant activity in human HL60 cells assessed as inhibition of relative oxygen species generation by DCFH-DA method. The class given is functional, cell-based. The method in brief:
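Intracellular reactive oxygen species generation was measured in myelomonocytic HL-60 cells by the DCFH-DA method. IC50 values were derived, and vitamin C served as positive control. Cytotoxicity in HL-60 cells was checked up to 62.5 μM within this assay.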

The subject of data set [6] is HL-60. In words: Cytotoxicity against human HL60 cells by neutral red assay. The class given is cell-based.

Chain of Transcription factor Sp1 (Homo sapiens) (P08047 whole entry): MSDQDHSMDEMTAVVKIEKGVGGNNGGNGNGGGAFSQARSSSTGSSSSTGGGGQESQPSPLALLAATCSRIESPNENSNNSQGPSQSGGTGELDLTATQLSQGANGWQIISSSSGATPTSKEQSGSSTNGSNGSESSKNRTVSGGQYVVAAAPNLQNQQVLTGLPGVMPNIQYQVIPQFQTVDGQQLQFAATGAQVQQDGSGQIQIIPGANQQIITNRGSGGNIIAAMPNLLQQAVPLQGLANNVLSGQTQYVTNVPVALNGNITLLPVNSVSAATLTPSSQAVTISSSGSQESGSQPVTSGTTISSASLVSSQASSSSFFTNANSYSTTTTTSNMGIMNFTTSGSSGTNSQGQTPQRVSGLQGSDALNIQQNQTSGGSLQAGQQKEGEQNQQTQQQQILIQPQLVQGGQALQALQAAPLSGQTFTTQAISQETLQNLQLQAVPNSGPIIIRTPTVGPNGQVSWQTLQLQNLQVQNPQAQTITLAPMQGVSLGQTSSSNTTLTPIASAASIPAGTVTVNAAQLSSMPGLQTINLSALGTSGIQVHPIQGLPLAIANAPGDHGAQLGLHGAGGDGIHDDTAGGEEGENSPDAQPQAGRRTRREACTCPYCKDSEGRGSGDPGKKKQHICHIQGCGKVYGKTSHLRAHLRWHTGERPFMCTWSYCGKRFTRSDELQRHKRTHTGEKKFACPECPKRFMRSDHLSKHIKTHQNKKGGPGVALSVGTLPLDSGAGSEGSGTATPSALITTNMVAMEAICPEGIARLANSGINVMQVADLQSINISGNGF

Regarding `C=C1C(=O)O[C@@H]2C3O[C@]3(C)CC/C=C(\C)CC[C@@H]12` (some centres not stated), the IC50 (usually the point on the concentration scale where inhibition reaches its midpoint) in the data set on SW1353 [1] turned out to be 4.1 µM.
As to `COc1ccccc1-c1cc(=O)c2c(O)cc(O)c(OC)c2o1`, the result (in the data set on SK-MEL; in the data set on BT-549; in the data set on KB; in the data set on SK-OV-3; in data set [3]; in the data set with HepG2) was inactive. In addition, the Activity result (in the data set on SW1353 [2]; with Vero; in data set [4]) was “Non-toxic” in each case.
On to `O=C1O[C@H]([C@@H](O)CO)C(O)=C1O` [ASCORBIC ACID], for which, in the data set on HL-60 [5] (Homo sapiens, HL-60, read-out: IC50), the IC50 is 0.01 µM.
For the molecule `CC[C@H](CC[C@@H](C)[C@H]1CC[C@H]2[C@@H]3CC=C4C[C@@H](O)CC[C@]4(C)[C@H]3CC[C@]12C)C(C)C` [BETA-SITOSTEROL], the outcome (in the data set on SK-MEL; in the data set with BT-549; with KB; with SK-OV-3; in [3]; in the data set with HepG2) was inactive. The Activity result (with SW1353 [2]; in the data set on Vero; in [4]) was “Non-toxic” each time.
In the case of `O=c1cc(-c2ccccc2)oc2cc(O)cc(O)c12` [CHRYSIN], the outcome (in the data set with SK-MEL; in the data set with BT-549; with KB; in the data set with SK-OV-3; in data set [3]; with HepG2) was inactive. In addition, the Activity entry (with SW1353 [2]; with Vero; in data set [4]) was “Non-toxic” throughout. Besides, the IC50 with SW1353 [1] is 33 µM; with HL-60 [5] (hl-60), “Not Active”.
For `CC(C)=CC(=O)O[C@H]1Cc2cc3ccc(=O)oc3cc2OC1(C)C` [DECURSIN], the result (with SK-MEL; in the data set on BT-549; in the data set on KB; with SK-OV-3; in data set [3]; in the data set with HepG2) was inactive. Moreover, the Activity entry (in the data set with SW1353 [2]; in the data set on Vero; in data set [4]) was “Non-toxic” each time.
On to `COc1c(O)cc2c(c1O)C(=O)C[C@@H](c1ccccc1)O2` [DIHYDROOROXYLIN A], for which the result (with SK-MEL; in the data set with BT-549; with KB; in the data set with SK-OV-3; in data set [3]; with HepG2) was inactive. Besides, the Activity result (in the data set on SW1353 [2]; in the data set with Vero; in [4]) was “Non-toxic” in each case.
Take `C=C(C)[C@@H]1CC[C@]2(C)CC[C@]3(C)[C@H](CC[C@@H]4[C@@]5(C)CC[C@H](O)C(C)(C)[C@@H]5CC[C@]43C)[C@@H]12` [LUPEOL]: the outcome (in the data set on SK-MEL; in the data set on BT-549; in the data set with KB; in the data set with SK-OV-3; in data set [3]; with HepG2) was inactive. In addition, the Activity entry (with SW1353 [2]; in the data set with Vero; in data set [4]) was “Non-toxic” each time.
As to `COc1c(O)cc2oc(-c3ccccc3)cc(=O)c2c1O` [OROXYLIN A], the result (with SK-MEL; with BT-549; in the data set with KB; in the data set on SK-OV-3; in data set [3]; in the data set with HepG2) was inactive. In addition, the Activity result (in the data set on SW1353 [2]; in the data set on Vero; in data set [4]) was “Non-toxic” in each case. The IC50 with SW1353 [1] was > 50 µM; with HL-60 [5] (hl-60) it was “Not Active”.
On to `CCCCCCCCCCCCCCCC(=O)O` [PALMITIC ACID], for which the outcome (in the data set on SK-MEL; in the data set on BT-549; in the data set with KB; in the data set on SK-OV-3; in [3]; in the data set on HepG2) was inactive. For the same molecule, the Activity result (in the data set on SW1353 [2]; in the data set with Vero; in [4]) was “Non-toxic” throughout.
`O=C1C[C@@H](c2ccccc2)Oc2cc(O)cc(O)c21` [PINOCEMBRIN]: the outcome (in the data set on SK-MEL; in the data set with BT-549; in the data set on KB; in the data set with SK-OV-3; in [3]; in the data set on HepG2) was inactive. Moreover, the Activity result (in the data set on SW1353 [2]; with Vero; in [4]) was “Non-toxic” throughout.
As for `C[C@@H]1CC[C@]2(C(=O)O)CC[C@]3(C)C(=CC[C@@H]4[C@@]5(C)CC[C@H](O)C(C)(C)[C@@H]5CC[C@]43C)[C@@H]2[C@]1(C)O` [POMOLIC ACID], the result (in the data set with SK-MEL; in the data set on BT-549; in the data set with KB; in the data set with SK-OV-3; in [3]; in the data set with HepG2) was inactive. Further, the Activity result (in the data set on SW1353 [2]; with Vero; in data set [4]) was “Non-toxic” throughout.
Consider `CC(C)=CC(=O)O[C@H]1C(=O)c2cc3ccc(=O)oc3cc2OC1(C)C` [SCUTEFLORIN A], for which the outcome (in the data set with SK-MEL; with BT-549; in the data set on KB; in the data set on SK-OV-3; in data set [3]; in the data set with HepG2) was inactive. Moreover, the Activity entry (in the data set with SW1353 [2]; with Vero; in [4]) was “Non-toxic” throughout.
As to `C/C=C(/C)C(=O)O[C@H]1C(=O)c2cc3ccc(=O)oc3cc2OC1(C)C` [SCUTEFLORIN B], the outcome (with SK-MEL; in the data set with BT-549; in the data set with KB; with SK-OV-3; in data set [3]; in the data set with HepG2) was inactive. For the same molecule, the Activity result (with SW1353 [2]; in the data set on Vero; in data set [4]) was “Non-toxic” in each case.
Regarding `CC1(C)CC[C@]2(C(=O)O)CC[C@]3(C)C(=CC[C@@H]4[C@@]5(C)CC[C@@H](O)[C@](C)(CO)[C@@H]5CC[C@]43C)[C@@H]2C1` [SCUTELLARIC ACID], the outcome (in the data set on SK-MEL; in the data set with BT-549; in the data set on KB; in the data set on SK-OV-3; in [3]; with HepG2) was inactive. For the same molecule, the Activity result (with SW1353 [2]; in the data set on Vero; in data set [4]) was “Non-toxic” in each case.
Take `CC[C@H](CC[C@@H](C)[C@H]1CC[C@H]2[C@@H]3CC=C4C[C@@H](O[C@@H]5O[C@H](CO)[C@@H](O)[C@H](O)[C@H]5O)CC[C@]4(C)[C@H]3CC[C@]12C)C(C)C` [SITOGLUSIDE]: the result (in the data set on SK-MEL; with BT-549; with KB; in the data set on SK-OV-3; in [3]; in the data set on HepG2) was inactive. Moreover, the Activity result (with SW1353 [2]; in the data set with Vero; in data set [4]) was “Non-toxic” in each case.
With `C[C@H]1[C@H](C)CC[C@]2(C(=O)O)CC[C@]3(C)C(=CC[C@@H]4[C@@]5(C)CC[C@H](O)C(C)(C)[C@@H]5CC[C@]43C)[C@H]12` [URSOLIC ACID], the outcome (in the data set with SK-MEL; in the data set on BT-549; in the data set with KB; in the data set with SK-OV-3; in data set [3]; in the data set on HepG2) was inactive. For the same molecule, the Activity entry (with SW1353 [2]; with Vero; in [4]) was “Non-toxic” throughout.
As for `COc1c(O)cc(O)c2c(=O)cc(-c3ccccc3)oc12` [WOGONIN], the result (in the data set with SK-MEL; in the data set on BT-549; with KB; in the data set on SK-OV-3; in [3]; with HepG2) was inactive. The Activity entry with SW1353 [2] is “Non-toxic”; in the data set with Vero it was “Non-toxic”; in the data set on HL-60 [6], “Not Active”; in data set [4], “Non-toxic”. In addition, the IC50 with SW1353 [1] was found to be 39 µM.
